Measurements gathered from unrelated publications.
Lines come from different studies, so protocols differ.
Target: Glycogen synthase kinase-3 alpha (GSK3A, Homo sapiens, UniProt P49840)

CO[C@@H]1[C@H](N(C)C(=O)c2ccccc2)C[C@H]2O[C@]1(C)n1c3ccccc3c3c4c(c5c6ccccc6n2c5c31)C(=O)NC4
inhibition (enzyme activity, inhibitor; 1 µM): 14%

CC(=O)ON=C1C=CC(=C(C#N)c2ccccc2)C=C1
activity vs control (enzyme activity, inhibitor, ADP detection; 20 µM): 94%

C1=C/COCc2cc(ccc2OCCN2CCCC2)Nc2nccc(n2)-c2cccc(c2)COC/1
remaining binding (binding; 0.1 µM): 100%

C=CC(=O)N1CCC([C@@H]2CCNc3c(C(N)=O)c(-c4ccc(Oc5ccccc5)cc4)nn32)CC1
inhibition (enzyme activity, inhibitor; 1 µM): 2%

C[C@H]1CC[C@H](n2c3cnccc3c3cnc(Nc4ccc5c(n4)CCN(C(=O)CO)C5)nc32)CC1
remaining signal (cell-free assay; 1 µM): 35%

COc1ccc2oc(-c3ccc4nc(N)oc4c3)c/c(=N\c3ccccc3NC(=O)CCN)c2c1
remaining binding (binding; 1 µM): 94%

Cc1cc(O)c(-c2ccc([C@@H](C)CN(C)C)cc2)c2c1[nH]c(=O)c1sccc12
inhibition (enzyme activity, inhibitor; 0.1 µM): -5.76%

Cc1ccc(NC(=O)c2ccnc(C(F)(F)F)c2)cc1-c1cc(OCCO)nc(N2CCOCC2)c1
remaining binding (binding; 1 µM): 100%

CCCCC(=O)Nc1ccc(-c2ccc3ncn(CCC)c(=O)c3c2)cn1
remaining binding (binding, competition with immobilised ligand; 0.5 µM): 94%
